Assay results reported in PMC7578760 (iScience, 2020).

Legend:
DUSP6 [1] = test: Western blot of DUSP6 expression in 1205Lu melanoma cells; assay type: cell-based; conditions: 1205Lu (BRAF^V600E), 2 μM PLX4032, 0, 6, 24 h
ERK signaling = test: Block of ERK signaling in MCF7 cells; assay type: cell-based, human
DUSP6 [2] = test: Western blot of DUSP6 expression in 293T / 293T^CIC cells; assay type: cell-based, human; conditions: parental 293T, 10 ng/mL FGF, various times; SCH772984 10 μM
Method in brief: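 Parental and CIC-knockout 293T cells grown in high-glucose DMEM with 10% FBS and penicillin-streptomycin. Cells stimulated with 10 ng/mL FGF for various times, with or without 10 uM ERK inhibitor, then lysed. DUSP6 detected by western blot.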

ERK1/2 = test: Western blot of activated ERK1/2 in 293T^CIC cells; assay type: cell-based, human; conditions: 10 μM, 4 h

In the case of CCCS(=O)(=O)Nc1ccc(F)c(C(=O)c2c[nH]c3ncc(-c4ccc(Cl)cc4)cc23)c1F [PLX4032], the DUSP6 expression (DUSP6 [1]) is reported as “time-dependent decrease of DUSP6 expression”.

For O=C(Nc1ccc2[nH]nc(-c3ccncc3)c2c1)[C@@H]1CCN(CC(=O)N2CCN(c3ccc(-c4ncccn4)cc3)CC2)C1 [SCH772984], the “effectiveness to block ERK signaling” value (ERK signaling) was “not effective to block the ERK signaling in MCF7 cells” and the DUSP6 expression (DUSP6 [2]) was “drop”.

With CN1CCN(c2ccc(-c3ccncc3-c3cc(F)c(O)c(F)c3)cc2)CC1 [LJH685] the “levels of activated ERK1/2” value (ERK1/2) was “did not reduce the levels of activated ERK1/2”.
